Publication PMC7191562 (ACS Omega, 2020)
Converted amounts (≈) assume the structure as drawn.

Test system: E. faecalis (MDR 14U0445)
Experiment: MIC antibacterial assay
Format: cell-based
Conditions: Enterococcus faecalis, 16 h
How it was run: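 Clinical isolates grown from single colonies in LB at 37 °C to log phase, then set to 2 × 10⁵ CFU/mL in LB using 1 OD600 = 1 × 10⁹ CFU/mL. Peptide stock was 2 mg/mL in water. A 192 μg/mL peptide solution was twofold serially diluted in LB, then bacteria were added. Plates ran 16 h at 37 °C with A600 read-out, each peptide in triplicate.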

Molecule `CC1(C)S[C@@H]2[C@H](NC(=O)[C@H](N)c3ccccc3)C(=O)N2[C@H]1C(=O)O` [Amp, Ampicillin] has an MIC of 2 µg/mL (≈ 5.72 µM).
